This is a sample that favours compounds with a hit; in the whole collection about 2.1% have one here.
PABP1 MLLE inh: inhibitors of PABP1 MLLE–PAM2 peptide binding, primary screen, biochemical, fluorescence polarization, FITC-PAM2, GST-MLLE; 360,000 compounds, 0.36% hits; inhibition, % at 20 µM; in the data active = inhibition above about 35%, passing the limit was not always enough;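 note: plate controls were DMSO wells with GST-MLLE for no effect and wells lacking GST-MLLE protein for full effect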
Target sequence (P11940 whole entry, looked up): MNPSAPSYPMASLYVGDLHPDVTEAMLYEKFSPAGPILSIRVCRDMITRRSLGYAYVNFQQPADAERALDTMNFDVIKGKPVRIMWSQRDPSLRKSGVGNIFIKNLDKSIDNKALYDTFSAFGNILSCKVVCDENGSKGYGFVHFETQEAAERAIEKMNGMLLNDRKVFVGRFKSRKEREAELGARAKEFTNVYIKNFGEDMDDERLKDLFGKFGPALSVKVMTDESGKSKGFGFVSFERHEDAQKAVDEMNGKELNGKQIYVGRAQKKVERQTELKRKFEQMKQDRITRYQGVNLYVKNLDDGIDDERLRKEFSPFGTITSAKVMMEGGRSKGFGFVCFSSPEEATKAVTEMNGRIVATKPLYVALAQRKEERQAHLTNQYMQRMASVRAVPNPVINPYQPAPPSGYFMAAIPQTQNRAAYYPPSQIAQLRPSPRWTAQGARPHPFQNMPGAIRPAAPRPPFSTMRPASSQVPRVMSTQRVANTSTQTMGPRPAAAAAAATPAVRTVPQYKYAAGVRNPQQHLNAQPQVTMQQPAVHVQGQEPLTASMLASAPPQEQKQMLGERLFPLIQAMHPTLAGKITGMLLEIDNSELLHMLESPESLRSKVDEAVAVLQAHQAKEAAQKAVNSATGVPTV
NS3 helicase inh: inhibitors of HCV NS3 helicase, primary screen, biochemical, Cy5 molecular beacon fluorescence; Hepatitis C virus NS3 helicase; NS3 helicase DNA unwinding; inhibition, % at 10.9 µM; 290,000 compounds, 0.56% hits; AID 1800, 2009;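 active = inhibition above the mean of all tested compounds plus 3 SD, set per campaign, cut at about 35% in these data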;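 note: 0% = DMSO wells and 100% = thioflavine S control wells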
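Control set: DMSO versus 110 µM thioflavine S; Material: NS3 helicase fragment of HCV; Measured by: Cy5 fluorescence at 0 and 60 min, beacon hairpin quenching; Read-out basis: percent inhibition from t60/t0 fluorescence ratio; Times: reaction time 60 min, 25 °C; Repeats: single replicate; Compound dosing: single dose, 10.9 µM nominal final, DMSO 0.8% final.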
eIF4H FP inh: human eIF4H binding inhibitors, primary screen, translation initiation inhibitor project, biochemical, uHTS, fluorescence polarization; Eukaryotic translation initiation factor 4H (Homo sapiens), Q15056; inhibition, % at 35 µM; eIF4H fluorescence polarization binding assay; AID 2012, 2009; 290,000 compounds, 0.94% hits;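 note: calls also rest on retests at 20 µM and on dose response follow-up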
EBNA-1 inh: EBNA-1 DNA-binding inhibitors, primary screen, biochemical, fluorescence polarization; inhibition, % at 14.8 µM; 300,000 compounds, 0.34% hits; in the data active = inhibition above about 28%
PABP FP inh: PABP poly(A) RNA binding inhibitors, primary screen, biochemical, fluorescence polarization, uHTS; Polyadenylate-binding protein 1 (Homo sapiens), P11940; inhibition, % at 35 µM; 290,000 compounds, 1% hits;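 note: calls also rest on retests at 20 µM and on dose response follow-up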
ZTA DNA inh: blocks Epstein-Barr virus ZTA, an EBNA-1 counter-screen; P03206; ZTA-DNA binding, fluorescence polarization; inhibition, % at 11 µM; 320,000 compounds, 0.15% hits; AID 2234; in the data active = inhibition above about 33%
EBNA-1 confirm: EBNA-1 DNA-binding inhibitors, retest, confirmation, biochemical, fluorescence polarization, triplicate. shares compounds with EBNA-1 inh. Recombinant EBNA-1 DBD, Cy5-DNA fluorescence polarization. inhibition, % at 14.8 µM. 830 compounds, 35% hits. AID 2292, 2010;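 active = mean inhibition across replicates above a set limit taken from the earlier primary screen, cut at about 28% in these data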;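 note: plate controls were EBNA-1 protein with DMSO for no effect and wells lacking EBNA-1 for full effect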
ZTA counter trip: EBV Zta DNA binding inhibitors, counter-screen for EBNA-1 inhibitor project, biochemical, fluorescence polarization, triplicate | inhibition, % at 11.1 µM | Zta-ZRE DNA binding, Cy5 fluorescence polarization | 830 tested, under 10 active | shares compounds with EBNA-1 inh;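 active = mean inhibition over triplicates above a set limit taken from the primary EBNA-1 screen, cut at about 37% in these data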;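 note: purified full length Zta protein with Cy5 labeled ZRE DNA probe; 0% = Zta with DMSO and 100% = wells lacking Zta protein; inhibitors lower polarization by freeing the labeled DNA probe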
ZTA inh confirm: EBV Zta binding to ZRE DNA, inhibitors, confirmation, biochemical, fluorescence polarization, triplicate. shares compounds with ZTA DNA inh. inhibition, % at 11.1 µM. 320 compounds, 30% hits. AID 2361, 2010;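 active = mean inhibition across triplicate runs above the hit threshold derived for the original primary screen, cut at about 33% in these data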;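 note: 0% = Zta with DMSO and 100% = wells lacking Zta protein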
EBNA-1 counter: EBNA-1 DNA-binding inhibition, counter-screen for ZTA inhibitor project, biochemical, fluorescence polarization; AID 2362, 2010; 320 tested, under 10 active; inhibition, % at 14.8 µM; shares compounds with ZTA DNA inh
Active calls of the source: *; . = no result given; + = active, no number. Unless noted, the rule behind the calls is not given here.

SMILES	PABP1 MLLE inh	NS3 helicase inh	eIF4H FP inh	EBNA-1 inh	PABP FP inh	ZTA DNA inh	ZTA inh confirm	EBNA-1 counter	others
Cc1ccc(S(=O)(=O)/N=C(\N)Nc2nc(C)c3cc(C)c(C)cc3n2)cc1	-7.0	-8.3	-12.1	38.2*	3.9	7.8	.	.	EBNA-1 confirm=0.3;ZTA counter trip=-12.1
Cc1ccc(O)c(CNCCNCc2cc(C)ccc2O)c1	9.6	.	.	5.2	.	45.6*	8.6	-7.7
Cc1ccc(NC(=O)CSc2nnc(-c3ccc(S(=O)(=O)N4CCCC4)cc3)o2)cc1C	-0.2	-4.1	-5.8	108.2*	35.0	-11.2	.	.	EBNA-1 confirm=56.1*;ZTA counter trip=194.1*
CC(C)CNc1nc(N)c([N+](=O)[O-])c(NCC2CCCO2)n1 (configuration not stated)	1.6	3.9	8.5	-9.1	-0.5	4.2	.	.
O=C(Nc1ccc(C(F)(F)F)cc1)C1CC(=O)N(c2ccc3c(c2)OCCO3)C1 (configuration not stated)	-34.0	-2.4	0.6	-4.0	-8.5	65.0*	-0.3	-5.9
COc1ccc(N2CCN(S(=O)(=O)c3ccc(OC)cc3)CC2)cc1	-4.3	-0.5	4.7	20.5	-2.4	99.1*	7.2	12.7
Cc1ccc(C(=O)O)cc1N1C(=O)c2cccc3c([N+](=O)[O-])ccc(c23)C1=O	20.5	24.0	100.6*	9.2	77.2*	39.5*	35.4*	0.3
COc1ccc(C2=NN(C(C#N)c3ccc(OC)cc3)C(c3ccccc3)C2)cc1 (configuration not stated)	-0.1	9.1	-10.1	4.8	-0.8	34.7*	-5.5	-7.6
COc1ccc2[nH]c(=O)c(CN(Cc3ccccc3)C(=S)NCC3CCCO3)cc2c1 (configuration not stated)	-139.5	-1.6	-6.4	8.4	1.1	19.0	.	.
O=C(N/N=C/c1ccc2c(c1)OCO2)c1cc2ccccc2o1	3.3	1.4	9.1	29.9*	-3.8	2.1	.	.	EBNA-1 confirm=13.1;ZTA counter trip=3.3
COc1nccnc1NS(=O)(=O)c1ccc(NC(=S)NC(=O)/C=C/c2ccc(F)cc2)cc1	24.5	12.2	-7.0	5.7	-3.9	13.7	.	.
CC(OCc1ccccc1)C(NC(=O)OC(C)(C)C)C(=O)NCC1CCCO1 (configuration not stated)	1.5	-4.0	-5.0	46.1*	-2.8	-12.2	.	.	EBNA-1 confirm=-7.8;ZTA counter trip=-4.4
Cc1cccn2c(=O)c(/C=C(\C#N)C(=O)NCc3ccco3)c(N3CCOCC3)nc12	-3.1	2.9	7.2	2.0	4.6	-7.3	.	.
CCC(C)Sc1cc(-c2nc3ccc(C)cn3c2NCc2ccccc2)ccc1OC (configuration not stated)	-3.2	.	.	11.0	.	40.3*	93.4*	-14.3
COc1ccc(C(=O)Nc2cccc(/C=C/c3nc4ccccc4c(=O)[nH]3)c2)cc1	-4.8	-9.6	-7.3	4.4	-9.9	12.1	.	.
COc1cc(CNCCc2c[nH]c3ccccc23)ccc1OCc1ccc(F)cc1	-8.7	-18.6	-4.8	8.7	-6.6	35.3*	13.2	-5.0
Cc1ccccc1NC(=S)Nc1cccc2cnccc12	36.1	9.1	21.9	-5.1	9.8	6.1	.	.
Cc1ccc(-n2[nH]c(C)c(C=Nc3ccc4[nH]c(=O)[nH]c4c3)c2=O)cc1C	67.0*	-10.3	2.6	-6.9	5.2	52.5*	14.1	-1.8
O=C(CCOc1cccc(Br)c1)NNC(=O)COc1ccc(F)cc1	3.3	.	.	.	.	.	.	.
C/C(=N\NC(=O)c1ccco1)c1ccc(-c2ccccc2)cc1	10.2	4.3	-4.7	5.0	-1.9	15.2	.	.
Cc1ccc(Nc2nc(NCC3CCCO3)nc(N)c2[N+](=O)[O-])cc1C (configuration not stated)	-8.9	-1.2	6.5	122.1*	1.8	8.4	.	.	EBNA-1 confirm=109.7*;ZTA counter trip=16.2
O=C1COc2ccc(C(=O)COC(=O)c3ccccc3F)cc2N1	-5.3	.	.	.	.	.	.	.
COc1cccc(Cn2c(=S)[nH]c3ccc(N4CCOCC4)cc3c2=O)c1	-67.8	7.5	3.4	28.7*	14.9	-3.9	.	.	EBNA-1 confirm=7.8;ZTA counter trip=-11.0
COc1ccc(CC(N)c2csc(NC(=O)Nc3ccccc3C(C)(C)C)n2)cc1 (configuration not stated)	9.3	.	.	.	.	.	.	.
CCOC(=O)c1c(NC(=O)C2C3CCC(O3)C2C(=O)O)sc2c1CCC(CC)C2 (configuration not stated)	8.4	30.0	8.3	-5.8	15.9	8.6	.	.
SMILES	PABP1 MLLE inh	NS3 helicase inh	eIF4H FP inh	EBNA-1 inh	PABP FP inh	ZTA DNA inh	ZTA inh confirm	EBNA-1 counter	others
CNc1oc(-c2ccccc2Cl)nc1C#N	2.3	-3.8	-5.3	-2.5	-0.6	8.8	.	.
COc1cccc(C2Nc3c(F)cc(Br)cc3C3C=CCC32)c1OC (configuration not stated)	9.4	4.5	-10.8	4.0	-0.5	-0.2	.	.
O=C(COC(=O)c1cccc(Cl)c1)Nc1cccc(S(=O)(=O)NC2=NCCC2)c1	13.0	.	.	.	.	.	.	.
CN(C)c1ccc(N/C=C/C(=O)c2ccccc2)cc1	75.2	32.3	10.1	10.0	9.4	64.1*	13.3	10.6
CC(C)(C)c1nc(SCC(=O)Nc2ccc3c(c2)OCCO3)c2ccccc2n1	27.0	16.3	-3.7	45.8*	9.5	-2.8	.	.	EBNA-1 confirm=15.6;ZTA counter trip=2.7
Cc1nc2ccccn2c1C(=O)NCc1ccc2c(c1)OCO2	6.7	-10.2	0.1	-19.6	0.9	-11.2	.	.
Cc1ccc(S(=O)(=O)Nc2ccc3cn[nH]c3c2)cc1	-3.5	.	.	.	.	-4.1	.	.
CN(C)S(=O)(=O)c1cccc(CSCc2cccc(S(=O)(=O)N(C)C)c2)c1	0.6	0.6	3.2	-12.1	6.8	-10.9	.	.
COc1cc(OC)cc(-c2c(C#Cc3ccsc3)c3cc(-c4ccc(C(N)=O)cc4)ccc3n2C)c1	-9.0	.	.	.	.	39.6*	21.7	25.0
